This is an account of results in ChEMBL document CHEMBL1926589, “2-Anilinonicotinyl linked 2-aminobenzothiazoles and [1,2,4]triazolo[1,5-b] [1,2,4]benzothiadiazine conjugates as potential mitochondrial apoptotic inducers” (Bioorg Med Chem, 2011).

Each structure is given as a SMILES string.

Format in all cases: functional
Holding throughout (details): read-out: GI

The nature of test [1]: Growth inhibition of human 502713 cells at 10 uM by sulforhodamine B assay. The essentials: (§1)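 Single-dose 10 µM screen by sulforhodamine B assay, reported as percent inhibition of cell proliferation. Cells grown in medium with 10% heat-inactivated FBS at 37 °C, 5% CO2, and treated at about 70% confluence or in log phase. Compounds dissolved in DMSO; controls received vehicle (<0.5% v/v).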

In another test the test system is OVCAR-5. In words: Growth inhibition of human OVCAR5 cells at 10 uM by sulforhodamine B assay. The essentials: as §1
(In SRB staining, fixed cells bind dye roughly in proportion to their protein.)

The next test relates to SK-N-SH. In words: Growth inhibition of human SK-N-SH cells at 10 uM by sulforhodamine B assay. In short, it runs like this: as §1
The subject of another test is HEp-2. The experiment in a line: Growth inhibition of human Hep2 cells at 10 uM by sulforhodamine B assay. The essentials: as §1
In another test the test system is SW-620. The experiment in a line: Growth inhibition of human SW620 cells at 10 uM by sulforhodamine B assay. In short, it runs like this: as §1
In another test the test system is HCT-15. In words: Growth inhibition of human HCT15 cells at 10 uM by sulforhodamine B assay. The essentials: as §1
The subject of the next test is DU-145. The experiment in a line: Growth inhibition of human DU145 cells at 10 uM by sulforhodamine B assay. The essentials:
as §1

The subject of another test is A549. The experiment in a line: Growth inhibition of human A549 cells at 10 uM by sulforhodamine B assay. The essentials: as §1
For the next test, the system named is SiHa. The experiment in a line: Growth inhibition of human SiHa cells at 10 uM by sulforhodamine B assay. In short, it runs like this:
as §1

The test system of the next test is IMR-32. In words: Growth inhibition of human IMR32 cells at 10 uM by sulforhodamine B assay. In short, it runs like this:
as §1

Turning to `COc1ccc(Nc2ncccc2-c2nc3n(n2)S(=O)(=O)c2ccccc2N3c2ccccc2)cc1`, the inhibition of growth at 10 µM in test [1] amounted to 2%; with OVCAR-5, 2%; in the test with SK-N-SH it was 0%; in the test on HEp-2, 10%; with SW-620 it was 14%; in the test on HCT-15, 0%. Also, the inhibition of growth at 10 µM in the test with DU-145 came out at 5%; with A549, 0%; in the test with SiHa it was 0%; with IMR-32, 0%.
In the case of `COc1ccc2nc(NC(=O)c3cccnc3Nc3ccc(Cl)cc3)sc2c1`, the inhibition of growth at 10 µM in test [1] was found to be 10%; in the test on OVCAR-5, 10%; in the test on SK-N-SH it was 23%; with HEp-2, 13%; in the test with SW-620, 15%; in the test with HCT-15, 44%. Further, the inhibition of growth at 10 µM was found to be 25% in the test with DU-145, 10% with A549, 31% in the test with SiHa and 24% in the test with IMR-32.
Take `O=S1(=O)c2ccccc2N(c2ccccc2)c2nc(-c3cccnc3Nc3cc(F)c(F)c(F)c3)nn21`: the inhibition of growth at 10 µM is 14% in [1]; 2% in the test on OVCAR-5; 16% in the test with SK-N-SH; 52% in the test on HEp-2; 22% with SW-620; 0% in the test on HCT-15. Further, the inhibition of growth at 10 µM was determined as 14% in the test on DU-145, 3% in the test on A549, 26% with SiHa and 48% with IMR-32.
With `O=S1(=O)c2ccccc2N(c2ccccc2)c2nc(-c3cccnc3Nc3ccc(Cl)cc3Cl)nn21`, the inhibition of growth at 10 µM was 19% in test [1]; 8% in the test with OVCAR-5; 23% in the test with SK-N-SH; 25% with HEp-2; 27% in the test with SW-620; 0% with HCT-15. In addition, the inhibition of growth at 10 µM stood at 20% in the test with DU-145, 66% with A549, 23% in the test on SiHa and 11% in the test with IMR-32.
